Converted amounts (≈) assume the structure as drawn.
Legend:
Streptococcus pneumoniae = experiment: Antibacterial activity against Streptococcus pneumoniae TCH8431 after 20 hrs by broth microdilution assay; assay type: functional; details: TCH8431, 20 h
Streptococcus agalactiae = experiment: Antibacterial activity against Streptococcus agalactiae SGBS005 after 20 hrs by broth microdilution assay; assay type: functional; details: SGBS005, 20 h
HepG2 = experiment: Cytotoxicity against human HepG2 cells assessed as reduction in cell viability after 72 hrs by MTT assay; assay type: cell-based; details: HepG2, 72 h
Enterococcus faecium = experiment: Antibacterial activity against vancomycin-resistant Enterococcus faecium ATCC 700221 after 20 hrs by broth microdilution assay; assay type: functional; details: ATCC 700221, 20 h
How it was run: (§1)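 Brain heart infusion broth at 37°C; E. faecium under 5% CO2. Cells at 0.5 McFarland are diluted 1:100 and exposed to serial dilutions (DMSO stocks 1 mM or 1 mg/mL; controls in water).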

[1] = test system: Staphylococcus epidermidis; experiment: Antibacterial activity against vancomycin-intermediate resistant Staphylococcus epidermidis NRS6 after 20 hrs by broth microdilution assay; assay type: functional; details: NRS6, 20 h
Staphylococcus aureus [2] = experiment: Antibacterial activity against vancomycin-intermediate resistant Staphylococcus aureus AR-217 after 20 hrs by broth microdilution assay; assay type: functional; details: AR-217, 20 h
Staphylococcus aureus [3] = experiment: Antibacterial activity against vancomycin-resistant Staphylococcus aureus HIP14300 after 20 hrs by broth microdilution assay; assay type: functional; details: HIP14300, 20 h
Streptococcus pyogenes = experiment: Antibacterial activity against Streptococcus pyogenes H293 after 20 hrs by broth microdilution assay; assay type: functional; details: H293, 20 h
Staphylococcus aureus [4] = experiment: Antibacterial activity against methicillin-resistant Staphylococcus aureus COL after 20 hrs by broth microdilution assay; assay type: functional
Salmonella typhi = experiment: Antibacterial activity against Salmonella typhi Ty2 after 20 hrs by Todd Hewitt broth broth microdilution method; assay type: functional, Salmonella enterica subsp. enterica serovar Typhi str. Ty2; details: Salmonella enterica
Rhodococcus erythropolis = experiment: Antibacterial activity against Rhodococcus erythropolis SK121 after 20 hrs by broth microdilution assay; assay type: functional; details: SK121, 20 h
How it was run: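 R. erythropolis grown in brain heart infusion broth at 30°C. A 0.5 McFarland suspension diluted 1:100 is treated with serial dilutions from 1 mM or 1 mg/mL DMSO stocks; control antibiotics are in water.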

Citrobacter freundii = experiment: Antibacterial activity against Citrobacter freundii 4_7_47CFAA after 20 hrs by broth microdilution assay; assay type: functional
How it was run: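 Brucella broth, 37°C, 5% CO2. Inoculum is 0.5 McFarland diluted 1:100, with serial drug dilutions from DMSO stocks (1 mM or 1 mg/mL) and control antibiotics in water.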

[5] = test system: Yersinia pseudotuberculosis; experiment: Antibacterial activity against Yersinia pseudotuberculosis P61 after 20 hrs by broth microdilution assay; assay type: functional; details: P61, 20 h
How it was run: (§2)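 Yersinia cultured in tryptic soy broth at 28°C. A 0.5 McFarland suspension diluted 1:100 receives serial dilutions of agents from 1 mM or 1 mg/mL DMSO stocks; control antibiotics are in water.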

Francisella tularensis = experiment: Antibacterial activity against Francisella tularensis Utah 112 after 20 hrs by broth microdilution assay; assay type: functional; details: Utah 112, 20 h
Acinetobacter baumannii = experiment: Antibacterial activity against Acinetobacter baumannii AB5075 after 20 hrs by broth microdilution assay; assay type: functional; details: AB5075, 20 h
Burkholderia multivorans = experiment: Antibacterial activity against Burkholderia multivorans CF2 after 20 hrs by broth microdilution assay; assay type: functional; details: CF2, 20 h
How it was run: (§3)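 Medium is tryptic soy broth, 37°C. Overnight culture is adjusted to 0.5 McFarland, diluted 1:100 and exposed to serial dilutions (test agents from 1 mM or 1 mg/mL DMSO stocks; control antibiotics in water). Incubation lasts 20 h. MIC is the lowest concentration with no visible growth.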

Yersinia pestis [6] = experiment: Antibacterial activity against Yersinia pestis Kuma D7 after 20 hrs by broth microdilution assay; assay type: functional; details: Kuma D7, 20 h
Vibrio cholerae = experiment: Antibacterial activity against Vibrio cholerae TS D4 after 20 hrs by Todd Hewitt broth broth microdilution method; assay type: functional; details: TS D4, 20 h
Proteus mirabilis = experiment: Antibacterial activity against Proteus mirabilis HM-752 after 20 hrs by broth microdilution assay; assay type: functional; details: HM-752, 20 h; how it was run: as §3
Escherichia coli = experiment: Antibacterial activity against Escherichia coli DC10B after 20 hrs by broth microdilution assay; assay type: functional; how it was run: as §3
Corynebacterium striatum = experiment: Antibacterial activity against Corynebacterium striatum FS-1 after 20 hrs by broth microdilution assay; assay type: functional; details: FS-1, 20 h
Yersinia pestis [7] = experiment: Antibacterial activity against Yersinia pestis Kim D2 after 20 hrs by broth microdilution assay; assay type: functional; details: Kim D2, 20 h
Bacillus cereus = experiment: Antibacterial activity against Bacillus cereus Gibson 971 after 20 hrs by broth microdilution assay; assay type: functional; details: Gibson 971, 20 h
Listeria monocytogenes = experiment: Antibacterial activity against Listeria monocytogenes Gibson after 20 hrs by broth microdilution assay; assay type: functional; how it was run: as §1
Brucella neotomae = experiment: Antibacterial activity against Brucella neotomae 5K33 after 20 hrs by broth microdilution assay; assay type: functional; details: 5K33, 20 h
Micrococcus luteus = experiment: Antibacterial activity against Micrococcus luteus SK58 after 20 hrs by broth microdilution assay; assay type: functional; details: SK58, 20 h
Burkholderia cepacia = experiment: Antibacterial activity against Burkholderia cepacia UCB 717 after 20 hrs by broth microdilution assay; assay type: functional; details: UCB 717, 20 h; how it was run: as §3
Pseudomonas aeruginosa = experiment: Antibacterial activity against Pseudomonas aeruginosa ATCC 15442 after 20 hrs by broth microdilution assay; assay type: functional; details: ATCC 15442, 20 h; how it was run: as §3
Bacillus anthracis [8] = experiment: Antibacterial activity against Bacillus anthracis UM23-1 after 20 hrs by broth microdilution assay; assay type: functional; details: UM23-1, 20 h
Klebsiella pneumoniae = experiment: Antibacterial activity against Klebsiella pneumoniae 700603 after 20 hrs by broth microdilution assay; assay type: functional; details: Klebsiella pneumoniae, 700603, 20 h; how it was run: as §3
Yersinia enterocolitica = experiment: Antibacterial activity against Yersinia enterocolitica WA-314 after 20 hrs by broth microdilution assay; assay type: functional; details: WA-314, 20 h; how it was run: as §2
Shigella dysenteriae = experiment: Antibacterial activity against Shigella dysenteriae Newcastle 1934 after 20 hrs by broth microdilution assay; assay type: functional; details: Newcastle 1934, 20 h; how it was run: as §3
Bacillus anthracis [9] = experiment: Antibacterial activity against Bacillus anthracis Sterne 34F2 after 20 hrs by broth microdilution assay; assay type: functional; details: Sterne 34F2, 20 h
Bacillus anthracis [10] = experiment: Antibacterial activity against Bacillus anthracis Ames 35 after 20 hrs by broth microdilution assay; assay type: functional; details: Ames 35, 20 h
Bacillus anthracis [11] = experiment: Antibacterial activity against Bacillus anthracis Weybridge after 20 hrs by broth microdilution assay; assay type: functional

## CCCCCCCCCSSC(=S)N(CC)CC
Streptococcus pneumoniae
  MIC: 8 µM (≈ 2.46 µg/mL)
Streptococcus agalactiae
  MIC: 32 µM (≈ 9.84 µg/mL)
HepG2
  IC50: 55 µM
Enterococcus faecium
  MIC: 8 µM (≈ 2.46 µg/mL)
[1]
  MIC: 4 µM (≈ 1.23 µg/mL)
Staphylococcus aureus [2]
  MIC: 8 µM (≈ 2.46 µg/mL)
Staphylococcus aureus [3]
  MIC: 16 µM (≈ 4.92 µg/mL)
Streptococcus pyogenes
  MIC: 8 µM (≈ 2.46 µg/mL)
Staphylococcus aureus [4]
  MIC: 8 µM (≈ 2.46 µg/mL)

## CCCCSSC(=S)N(CC)CC [BUTYL DIETHYLCARBAMO(DITHIOPEROXO)THIOATE]
Streptococcus pneumoniae
  MIC: > 32 µM
Streptococcus agalactiae
  MIC: > 32 µM
Enterococcus faecium
  MIC: > 32 µM
[1]
  MIC: 32 µM (≈ 7.6 µg/mL)
Staphylococcus aureus [2]
  MIC: 16 µM (≈ 3.8 µg/mL)
Staphylococcus aureus [3]
  MIC: 16 µM (≈ 3.8 µg/mL)
Streptococcus pyogenes
  MIC: 32 µM (≈ 7.6 µg/mL)
Staphylococcus aureus [4]
  MIC: 16 µM (≈ 3.8 µg/mL)

## CCN(CC)C(=S)SSC1CCCC1
Streptococcus pneumoniae
  MIC: > 32 µM
Streptococcus agalactiae
  MIC: > 32 µM
Enterococcus faecium
  MIC: > 32 µM
[1]
  MIC: 32 µM (≈ 7.98 µg/mL)
Staphylococcus aureus [2]
  MIC: 16 µM (≈ 3.99 µg/mL)
Staphylococcus aureus [3]
  MIC: 32 µM (≈ 7.98 µg/mL)
Streptococcus pyogenes
  MIC: 32 µM (≈ 7.98 µg/mL)
Staphylococcus aureus [4]
  MIC: 32 µM (≈ 7.98 µg/mL)

## CCN(CC)C(=S)SSC(C)C [ISOPROPYL DIETHYLCARBAMO(DITHIOPEROXO)THIOATE]
Streptococcus pneumoniae
  MIC: > 32 µM
Streptococcus agalactiae
  MIC: > 32 µM
Enterococcus faecium
  MIC: > 32 µM
[1]
  MIC: > 32 µM
Staphylococcus aureus [2]
  MIC: 32 µM (≈ 7.15 µg/mL)
Staphylococcus aureus [3]
  MIC: > 32 µM
Streptococcus pyogenes
  MIC: 32 µM (≈ 7.15 µg/mL)
Staphylococcus aureus [4]
  MIC: > 32 µM

## O=C(O)c1cn(C2CC2)c2cc(N3CCNCC3)c(F)cc2c1=O [CIPROFLOXACIN]
Salmonella typhi
  MIC: ≤ 0.5 µM
Rhodococcus erythropolis
  MIC: ≤ 0.5 µM
Citrobacter freundii
  MIC: ≤ 0.5 µM
[5]
  MIC: ≤ 0.5 µM
Francisella tularensis
  MIC: ≤ 0.5 µM
Acinetobacter baumannii
  MIC: ≤ 0.5 µM
Burkholderia multivorans
  MIC: 8 µM (≈ 2.65 µg/mL)
Yersinia pestis [6]
  MIC: ≤ 0.5 µM
Vibrio cholerae
  MIC: ≤ 0.5 µM
Proteus mirabilis
  MIC: ≤ 0.5 µM
Escherichia coli
  MIC: ≤ 0.5 µM
Corynebacterium striatum
  MIC: > 32 µM
Yersinia pestis [7]
  MIC: ≤ 0.5 µM

## CCN(CC)C(=S)SSC
Bacillus cereus
  MIC: 1 µM (≈ 0.195 µg/mL)
Listeria monocytogenes
  MIC: 32 µM (≈ 6.25 µg/mL)
Brucella neotomae
  MIC: > 32 µM
Streptococcus pneumoniae
  MIC: > 32 µM
Micrococcus luteus
  MIC: 32 µM (≈ 6.25 µg/mL)
Salmonella typhi
  MIC: > 32 µM
Rhodococcus erythropolis
  MIC: 16 µM (≈ 3.13 µg/mL)
Citrobacter freundii
  MIC: > 32 µM
Streptococcus agalactiae
  MIC: > 32 µM
Burkholderia cepacia
  MIC: > 32 µM
[5]
  MIC: > 32 µM
Francisella tularensis
  MIC: 32 µM (≈ 6.25 µg/mL)
Acinetobacter baumannii
  MIC: > 32 µM
Burkholderia multivorans
  MIC: 32 µM (≈ 6.25 µg/mL)
Enterococcus faecium
  MIC: > 32 µM
Yersinia pestis [6]
  MIC: 16 µM (≈ 3.13 µg/mL)
Pseudomonas aeruginosa
  MIC: > 32 µM
[1]
  MIC: 32 µM (≈ 6.25 µg/mL)
Bacillus anthracis [8]
  MIC: 2 µM (≈ 0.391 µg/mL)
Vibrio cholerae
  MIC: 32 µM (≈ 6.25 µg/mL)
Klebsiella pneumoniae
  MIC: > 32 µM
Staphylococcus aureus [2]
  MIC: 8 µM (≈ 1.56 µg/mL)
Yersinia enterocolitica
  MIC: > 32 µM
Proteus mirabilis
  MIC: > 32 µM
Staphylococcus aureus [3]
  MIC: 16 µM (≈ 3.13 µg/mL)
Shigella dysenteriae
  MIC: > 32 µM
Escherichia coli
  MIC: > 32 µM
Bacillus anthracis [9]
  MIC: 4 µM (≈ 0.782 µg/mL)
Streptococcus pyogenes
  MIC: 32 µM (≈ 6.25 µg/mL)
Bacillus anthracis [10]
  MIC: 4 µM (≈ 0.782 µg/mL)
Corynebacterium striatum
  MIC: > 32 µM
Bacillus anthracis [11]
  MIC: 4 µM (≈ 0.782 µg/mL)
Yersinia pestis [7]
  MIC: 16 µM (≈ 3.13 µg/mL)
Staphylococcus aureus [4]
  MIC: 32 µM (≈ 6.25 µg/mL)

## CCN(CC)C(=S)SSC1CCCCC1 [CYCLOHEXYL DIETHYLCARBAMO(DITHIOPEROXO)THIOATE]
Streptococcus pneumoniae
  MIC: > 32 µM
Streptococcus agalactiae
  MIC: > 32 µM
Enterococcus faecium
  MIC: > 32 µM
[1]
  MIC: 32 µM (≈ 8.43 µg/mL)
Staphylococcus aureus [2]
  MIC: 16 µM (≈ 4.22 µg/mL)
Staphylococcus aureus [3]
  MIC: 32 µM (≈ 8.43 µg/mL)
Streptococcus pyogenes
  MIC: 16 µM (≈ 4.22 µg/mL)
Staphylococcus aureus [4]
  MIC: 32 µM (≈ 8.43 µg/mL)

Source: ChEMBL document CHEMBL4219167, “Disulfiram-based disulfides as narrow-spectrum antibacterial agents” (Bioorg Med Chem Lett, 2018)
